The text below walks through data of ChEMBL document CHEMBL3351838, “Ligand-based pharmacophore modeling and virtual screening for the discovery of novel 17β-hydroxysteroid dehydrogenase 2 inhibitors” (J Med Chem, 2014).

The term IC50 denotes the midpoint of a concentration-inhibition curve. A high value points to weaker potency.

The target in assay [1] is T1, 17-beta-hydroxysteroid dehydrogenase type 2 (Homo sapiens, UniProt P37059).
T1 sequence (P37059 whole entry): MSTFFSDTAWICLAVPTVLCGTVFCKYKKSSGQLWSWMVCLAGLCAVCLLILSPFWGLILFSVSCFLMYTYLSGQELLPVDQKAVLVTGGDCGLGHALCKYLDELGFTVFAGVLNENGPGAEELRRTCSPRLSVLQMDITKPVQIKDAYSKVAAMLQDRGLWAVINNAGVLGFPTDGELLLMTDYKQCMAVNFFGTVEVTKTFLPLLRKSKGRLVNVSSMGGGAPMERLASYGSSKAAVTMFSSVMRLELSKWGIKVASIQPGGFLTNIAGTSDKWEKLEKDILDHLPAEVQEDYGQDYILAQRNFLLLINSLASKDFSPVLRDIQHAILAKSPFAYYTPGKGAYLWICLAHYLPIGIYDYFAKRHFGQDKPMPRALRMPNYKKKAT
In words: Inhibition of 17beta-HSD2 (unknown origin) expressed in HEK293 cells lysate. The format is cell-free. In short, it runs like this: (§1)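 Human 17β-HSD2 from lysates of calcium-phosphate-transfected HEK-293 cells (harvested 48 h). Incubated 10 min at 37 °C in TS2 buffer (pH 7.4) with inhibitor or 0.2% DMSO/chloroform. Substrate 190 nM unlabeled plus 10 nM radiolabeled estradiol with 500 μM NAD+. Stopped with excess estradiol/estrone. Radiolabeled steroids separated by TLC and counted; at least three independent measurements. Rest activity at 20 μM as % of control.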

In assay [2] the target is T2, 17-beta-hydroxysteroid dehydrogenase type 1 (Homo sapiens) (UniProt P14061).
T2 sequence (whole entry): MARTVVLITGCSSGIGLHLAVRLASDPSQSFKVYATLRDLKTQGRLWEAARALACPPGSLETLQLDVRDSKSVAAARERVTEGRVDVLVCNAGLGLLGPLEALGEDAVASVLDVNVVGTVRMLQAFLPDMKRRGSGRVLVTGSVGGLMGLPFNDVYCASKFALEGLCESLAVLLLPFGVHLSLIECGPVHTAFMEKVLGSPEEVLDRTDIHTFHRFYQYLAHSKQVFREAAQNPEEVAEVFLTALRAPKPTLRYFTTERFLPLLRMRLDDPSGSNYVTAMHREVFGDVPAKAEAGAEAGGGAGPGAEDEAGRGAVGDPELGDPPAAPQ
Nature of the assay: Inhibition of 17beta-HSD1 (unknown origin) expressed in HEK293 cells lysate assessed as residual enzyme activity at 20 uM. The format is cell-free. The method in brief: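 Lysate of HEK-293 cells transfected by calcium phosphate with human 17β-HSD1, harvested after 48 h. Incubated 10 min at 37 °C in TS2 buffer (pH 7.4) with inhibitor or 0.2% DMSO/chloroform. Substrate 190 nM unlabeled plus 10 nM radiolabeled estrone with 500 μM NADPH. Stopped with excess estradiol/estrone. TLC separation and scintillation counting; at least three independent measurements.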

Assay [3] deals with T3, 11-beta-hydroxysteroid dehydrogenase 1 (Homo sapiens, UniProt P28845). In words: Inhibition of 11beta-HSD1 (unknown origin) expressed in HEK293 cells lysate assessed as residual enzyme activity at 20 uM. The format is cell-free. The method in brief:
(§2)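 Lysates of stably transfected cells expressing 11β-HSD1 or 11β-HSD2, 10 min at 37 °C in TS2 buffer (pH 7.4) with inhibitor or 0.2% DMSO solvent. Reactions stopped after 10 min with excess unlabeled cortisone/cortisol. Steroids separated by TLC and quantified by scintillation counting. At least three independent measurements. Lines 2 and 3 report rest activity at 20 μM as % of control.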
Target sequence in this assay (P28845 whole entry, looked up): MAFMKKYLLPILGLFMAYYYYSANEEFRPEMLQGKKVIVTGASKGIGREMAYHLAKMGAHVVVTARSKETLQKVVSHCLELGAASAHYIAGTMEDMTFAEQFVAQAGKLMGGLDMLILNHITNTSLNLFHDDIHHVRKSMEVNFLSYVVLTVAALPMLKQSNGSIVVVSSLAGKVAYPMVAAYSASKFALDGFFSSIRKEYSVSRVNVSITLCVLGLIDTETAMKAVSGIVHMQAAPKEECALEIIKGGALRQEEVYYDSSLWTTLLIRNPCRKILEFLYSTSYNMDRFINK

Assay [4] has as its target T4, 11-beta-hydroxysteroid dehydrogenase type 2 (Homo sapiens) (UniProt P80365).
T4 sequence (whole entry): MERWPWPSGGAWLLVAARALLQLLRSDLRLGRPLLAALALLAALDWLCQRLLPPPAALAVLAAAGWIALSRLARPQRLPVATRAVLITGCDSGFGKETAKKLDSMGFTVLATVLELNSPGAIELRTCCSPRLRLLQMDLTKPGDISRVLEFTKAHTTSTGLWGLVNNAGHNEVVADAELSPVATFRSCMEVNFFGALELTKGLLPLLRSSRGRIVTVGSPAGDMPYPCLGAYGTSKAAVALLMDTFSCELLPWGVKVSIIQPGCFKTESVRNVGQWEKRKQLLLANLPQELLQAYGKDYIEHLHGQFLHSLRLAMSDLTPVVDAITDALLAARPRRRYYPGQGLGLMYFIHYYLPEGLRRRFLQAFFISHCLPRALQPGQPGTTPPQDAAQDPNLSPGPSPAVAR
In words: Inhibition of 11beta-HSD2 (unknown origin) expressed in HEK293 cells lysate assessed as residual enzyme activity at 20 uM. The format is cell-free. In short, it runs like this:
as §2

Assay [5] concerns the target T5, 17-beta-hydroxysteroid dehydrogenase type 3 (Homo sapiens) (UniProt P37058).
T5 sequence (whole entry): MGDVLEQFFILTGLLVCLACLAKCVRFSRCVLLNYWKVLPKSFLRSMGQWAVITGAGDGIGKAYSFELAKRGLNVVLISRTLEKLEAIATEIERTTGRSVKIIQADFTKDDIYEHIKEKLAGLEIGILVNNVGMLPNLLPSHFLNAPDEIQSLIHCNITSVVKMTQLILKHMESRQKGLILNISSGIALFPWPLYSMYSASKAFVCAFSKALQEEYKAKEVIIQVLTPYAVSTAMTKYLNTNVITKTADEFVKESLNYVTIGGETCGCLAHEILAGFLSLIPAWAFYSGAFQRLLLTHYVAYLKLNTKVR
Nature of the assay: Inhibition of 17beta-HSD3 (unknown origin) expressed in intact HEK293 cells assessed as residual enzyme activity at 20 uM. Type of assay: cell-based. The method in brief: (§3)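 HEK-293 cells transiently transfected with 17β-HSD3 by calcium phosphate were seeded at 15 000 cells/well and tested 24 h later in charcoal-treated DMEM. Inhibitor was preincubated 20 min at 37 °C. Substrate was 190 nM unlabeled plus 10 nM radiolabeled androstenedione for 30 min. Reactions stopped with excess androstenedione/testosterone. TLC separation and scintillation counting.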

Assay [6] deals with T6, 17-beta-hydroxysteroid dehydrogenase type 2 (Homo sapiens) (UniProt P37059).
T6 sequence (whole entry): T1 sequence (P37059 whole entry)
Nature of the assay: Inhibition of 17beta-HSD2 (unknown origin) expressed in HEK293 cells lysate assessed as residual enzyme activity at 20 uM. The format is cell-free. The method in brief: as §1

The target in assay [7] is T3, 11-beta-hydroxysteroid dehydrogenase 1. Nature of the assay: Inhibition of 11beta-HSD1 (unknown origin) expressed in HEK293 cells lysate. The format is cell-free. In short, it runs like this: as §2
Target sequence in this assay (P28845 whole entry): as the sequence (P28845 whole entry, looked up) above
Assay [8] has as its target T1, 17-beta-hydroxysteroid dehydrogenase type 2. Nature of the assay: Inhibition of 17beta-HSD2 (unknown origin) expressed in intact HEK293 cells. The format is cell-based. The method in brief: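 Transfected HEK-293 cells were seeded at 15 000 cells/well 24 h after transfection and assayed 24 h later in charcoal-treated DMEM. Inhibitor was preincubated 20 min at 37 °C, followed by 190 nM unlabeled plus 10 nM radiolabeled estradiol for 20 min. Reactions stopped with excess estradiol/estrone. Steroids separated by TLC and measured by scintillation counting.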

Assay [9] deals with T7, 17-beta-hydroxysteroid dehydrogenase type 3 (Homo sapiens, UniProt P37058).
T7 sequence (P37058 whole entry): T5 sequence (whole entry)
Nature of the assay: Inhibition of 17beta-HSD3 (unknown origin) expressed in intact HEK293 cells. Type of assay: cell-based. In short, it runs like this: as §3

SMILES strings stand for the structures.

With `O=S(=O)(Nc1cccc(O)c1)c1ccc(Br)cc1`, in assay [1], the 50% inhibitory concentration (IC50) was determined as 4.9 µM. In addition, the Activity in assay [2], in [3], in [4] and in assay [5] was > 70% throughout.

In the case of `O=S(=O)(Nc1ccc(F)c(Cl)c1)c1ccc(F)cc1`, the Activity in [6] was 45%.

With `O=S(=O)(Nc1ccccc1CO)c1ccc(Cl)cc1`, in [6], the Activity was > 70%.

For the compound `Cc1ccc(NS(=O)(=O)c2ccc(Cl)cc2)cc1O`, the Activity in assay [6] was 45%.

Consider `CC(=O)Nc1ccccc1OS(=O)(=O)c1ccc(C)c(C)c1`, for which, in assay [6], the Activity was > 70%.

Regarding `CC(O)c1ccccc1NS(=O)(=O)c1ccc(F)cc1` (stereo unspecified), the Activity in [6] is > 70%.

Regarding `O=S(=O)(Nc1ccccc1F)c1ccc(Br)cc1`, the Activity in assay [6] is > 70%.

In the case of `O=S(=O)(Nc1ccc(O)cc1)c1ccc(Cl)cc1`, the Activity in assay [6] was 55%.

For the compound `COc1cc(C)c(S(=O)(=O)Nc2ccc(Cl)cc2)cc1C`, the Activity in assay [6] is > 70%.

On to `Cc1cc(S(=O)(=O)Nc2cc(Cl)ccc2O)ccc1F`, for which the Activity in assay [6] turned out to be 44%.

With `Clc1ccc(Cl)c(-c2ccc(CNc3nn[nH]n3)o2)c1`, in assay [1], it took 33 µM to reach half-maximal inhibition (IC50). Moreover, the Activity in assay [2] is > 70%; in assay [3], > 70%; in assay [4], > 70%; in assay [5], > 70%; in [6], 29%.

In turn, `Cc1ccc(NS(=O)(=O)c2cccc(C(F)(F)F)c2)cc1O` yielded an IC50 in [1] of 7.1 µM. For the same compound, the Activity in [2] was > 70%; in assay [3], > 70%; in assay [4], > 70%; in [5], > 70%; in assay [6], 25%.

In the case of `CCC(=O)c1ccc(OS(=O)(=O)c2ccc(NC(C)=O)cc2)cc1`, the Activity in assay [6] amounted to 67%.

`O=C(CSc1ncccn1)Nc1cccc2nsnc12`: the Activity in assay [6] was > 70%.

As for `COc1ccc(/C=N/NC(=O)COc2c(Br)cc(C)cc2Br)c(OC)c1`, the Activity in assay [6] came out at 38%.

Turning to `Cc1ccc(Cl)cc1NS(=O)(=O)c1ccc(F)cc1`, in assay [6], the Activity is > 70%.

Turning to `COc1ccccc1OS(=O)(=O)c1ccc(C(C)(C)C)cc1`, in assay [6], the Activity was found to be 51%.

With `COc1ccc(S(=O)(=O)Nc2cccc(O)c2)c2c1CCCC2`, the IC50 in [1] was found to be 15 µM; in assay [7], 13 µM. The results for the Activity in assay [2], in assay [4] and in assay [5] were 53%, > 70% and > 70%, respectively.

As to `Cc1ccc(C)c(S(=O)(=O)Nc2ccc(O)cc2)c1`, the Activity in assay [6] turned out to be 39%.

`C/C(=N\NC(=O)COc1ccc(C)cc1Br)c1ccc(O)cc1O`: the Activity in assay [6] was > 70%.

As for `CC(=O)Nc1ccc(S(=O)(=O)Oc2ccc3c(c2)NCCC3)cc1`, in assay [6], the Activity is > 70%.

As for `CC(=O)Nc1ccccc1NS(=O)(=O)c1c(C)c(C)cc(C)c1C`, the Activity in assay [6] was > 70%.

For `COc1ccc(S(=O)(=O)Nc2ccc(C)c(O)c2)cc1`, the Activity in assay [6] was 47%.

With `COc1cc(C)c(S(=O)(=O)Nc2cccc(O)c2)cc1C`, half-maximal inhibition in [1] (IC50) was put at 6.9 µM. Also, the Activity was > 70% in assay [2]; > 70% in assay [3]; > 70% in assay [4]; > 70% in assay [5]; 15% in assay [6].

In the case of `Cc1ccc(NS(=O)(=O)c2cccc(Br)c2)cc1O`, in [1], the midpoint of inhibition, the IC50, lay at 6.3 µM. For the same compound, the Activity in [2] was 58%; in [3] it was > 70%; in [4], > 70%; in [5] it was > 70%.

As to `O=C(CSc1nccc(O)n1)Nc1cccc2nsnc12`, the IC50 in [1] was found to be 1.5 µM; in assay [8], 1.1 µM. Further, the Activity in assay [2] is > 70%; in assay [3], > 70%; in [4], > 70%; in assay [5], > 70%; in assay [6], 8%.

As to `COc1ccc(NS(=O)(=O)c2ccc(Cl)cc2)cc1`, the Activity in assay [6] is > 70%.

With `COc1ccc(NS(=O)(=O)c2cc(C)ccc2C)cc1`, the Activity in assay [6] is > 70%.

Turning to `COc1ccc(S(=O)(=O)Nc2ccc(O)c3c2CCCC3)cc1`, the IC50 in [1] was found to be 9.6 µM; in [7], 8.1 µM. Also, the Activity in assay [2], in assay [4] and in assay [5] was > 70% throughout.

As for `COc1cc(C)c(S(=O)(=O)Nc2ccc(C(=O)O)cc2)cc1C`, in [6], the Activity was > 70%.

Consider `CCc1ccc(CC)c(S(=O)(=O)Nc2cc(OC)ccc2OC)c1`, for which the Activity in assay [6] was > 70%.

As for `O=S(=O)(Nc1cccc(Cl)c1)c1ccc(F)cc1`, the Activity in assay [6] is > 70%.

Regarding `Cc1cc(C)c(OCC(=O)N/N=C/c2ccc(O)cc2O)c(Br)c1`, the figures for the IC50 in assay [1], in [8] and in assay [9] were 4.1 µM, 23 µM and 1.6 µM, respectively. Further, the Activity in assay [2] was determined as 52%; in assay [3], 69%; in [4] it was 61%; in assay [6] it was 9%.

Turning to `Cc1cc(Br)c(OCC(=O)N/N=C/c2c(C)cc(O)cc2O)c(Br)c1`, the Activity in assay [6] turned out to be 64%.

As for `Cc1cc(C)c(S(=O)(=O)Nc2ccc(O)cc2)c(C)c1`, the Activity in assay [6] is 33%.

`Cc1cc(C)c(S(=O)(=O)Nc2cccc(O)c2)cc1C` had an IC50 in assay [1] of 3.3 µM. Besides, the Activity in assay [2] was > 70%; in [3], > 70%; in [4], > 70%; in assay [5] it was 43%.

For the compound `O=S(=O)(Nc1ccc(O)c(Cl)c1)c1ccc(F)cc1`, the IC50 amounted to 3 µM in [1], 10 µM in [8] and 3.9 µM in [9]. Further, the Activity in assay [2] was > 70%; in [3], > 70%; in assay [4], > 70%; in assay [6], 9%.

As to `COc1ccccc1OS(=O)(=O)c1ccc(NC(C)=O)cc1`, in assay [6], the Activity is > 70%.
